Broadly, the EC50 is the midpoint of the concentration-response curve. Broadly, the IC50 is the concentration at which inhibition is half-maximal. One may read the GI50 as the concentration that inhibits growth by half. Low readings indicate more potent growth inhibition, high ones less potent growth inhibition.

The structures appear in SMILES notation.

The text below walks through data of ChEMBL document CHEMBL2021899, “Anti-AIDS agents 89. Identification of DCX derivatives as anti-HIV and chemosensitizing dual function agents to overcome P-gp-mediated drug resistance for AIDS therapy” (Bioorg Med Chem Lett, 2012).

Series [1] relates to KB. Briefly: Reversal of p-glycoprotein-mediated multidrug resistance in human vincristine-resistance KB cells assessed as potentiation of vincristine-induced cytotoxicity at 4 uM after 48 hrs by SRB assay. Type of series: cell-based. In short, it runs like this: (§1)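 Vincristine-resistant, P-gp over-expressing KB-vin cells were exposed to vincristine alone or with co-treatment by the test agent, with verapamil as positive control. Vincristine GI50 was read by SRB assay. Fold value = GI50 (vincristine alone) / GI50 (vincristine + test agent). At least three independent experiments.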
Background: In SRB staining, fixed cells bind dye roughly in proportion to their protein.

For series [2], the target named is ATP-dependent translocase ABCB1 (Homo sapiens, UniProt P08183). The experiment in a line: Inhibition of p-glycoprotein-mediated doxorubicin efflux in human KB cells assessed as doxorubicin accumulation preincubated for 1 hr prior doxorubicin addition measured after 3 hrs by fluorometric assay. The format is cell-based. The gist of the method:
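KB-vin cells were seeded at 5 × 10³ per well and grown 72 h at 37 °C in 5% CO2, then washed. They were pretreated with sample or vehicle for 1 h, then doxorubicin was added to 10 final and incubated 3 h. Cells were washed in ice-cold PBS and lysed in 1% SDS/PBS; fluorescence was read at Ex 488/Em 580 nm. Value = fluorescence with compound / without, after control subtraction. Verapamil served as positive control.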

Series [3] concerns Human immunodeficiency virus. Briefly: Antiviral activity against HIV/NL4-3 infected in human TZM-bl cells assessed as inhibition of viral replication after 48 hrs by luciferase reporter gene assay. Conditions: Human immunodeficiency virus 1, NL4-3, TZM-bl; call rule not given here. The format is functional, organism-based. For orientation: In a reporter assay the amount or activity of a reporter protein is the signal.

Series [4] can be described thus: Cytotoxicity against human TZM-bl cells after 48 hrs by CytoTox-GloTM assay. Type of series: cell-based.
Series [5] deals with KB. The experiment in a line: Reversal of p-glycoprotein-mediated multidrug resistance in human vincristine-resistance KB cells assessed as potentiation of vincristine-induced cytotoxicity at 4 uM after 48 hrs by SRB assay relative to verapamil. The format is cell-based. In short, it runs like this:
as §1

For series [6], the system named is KB. Briefly: Cytotoxicity against human KB cells at 4 uM after 48 hrs by SRB assay. The format is functional.
Series [7] relates to KB. The experiment in a line: Ratio of GI50 for human vincristine-resistance KB cells to GI50 for wild type human KB cells. Type of series: functional.

ATP-dependent translocase ABCB1, sequence (P08183 whole entry): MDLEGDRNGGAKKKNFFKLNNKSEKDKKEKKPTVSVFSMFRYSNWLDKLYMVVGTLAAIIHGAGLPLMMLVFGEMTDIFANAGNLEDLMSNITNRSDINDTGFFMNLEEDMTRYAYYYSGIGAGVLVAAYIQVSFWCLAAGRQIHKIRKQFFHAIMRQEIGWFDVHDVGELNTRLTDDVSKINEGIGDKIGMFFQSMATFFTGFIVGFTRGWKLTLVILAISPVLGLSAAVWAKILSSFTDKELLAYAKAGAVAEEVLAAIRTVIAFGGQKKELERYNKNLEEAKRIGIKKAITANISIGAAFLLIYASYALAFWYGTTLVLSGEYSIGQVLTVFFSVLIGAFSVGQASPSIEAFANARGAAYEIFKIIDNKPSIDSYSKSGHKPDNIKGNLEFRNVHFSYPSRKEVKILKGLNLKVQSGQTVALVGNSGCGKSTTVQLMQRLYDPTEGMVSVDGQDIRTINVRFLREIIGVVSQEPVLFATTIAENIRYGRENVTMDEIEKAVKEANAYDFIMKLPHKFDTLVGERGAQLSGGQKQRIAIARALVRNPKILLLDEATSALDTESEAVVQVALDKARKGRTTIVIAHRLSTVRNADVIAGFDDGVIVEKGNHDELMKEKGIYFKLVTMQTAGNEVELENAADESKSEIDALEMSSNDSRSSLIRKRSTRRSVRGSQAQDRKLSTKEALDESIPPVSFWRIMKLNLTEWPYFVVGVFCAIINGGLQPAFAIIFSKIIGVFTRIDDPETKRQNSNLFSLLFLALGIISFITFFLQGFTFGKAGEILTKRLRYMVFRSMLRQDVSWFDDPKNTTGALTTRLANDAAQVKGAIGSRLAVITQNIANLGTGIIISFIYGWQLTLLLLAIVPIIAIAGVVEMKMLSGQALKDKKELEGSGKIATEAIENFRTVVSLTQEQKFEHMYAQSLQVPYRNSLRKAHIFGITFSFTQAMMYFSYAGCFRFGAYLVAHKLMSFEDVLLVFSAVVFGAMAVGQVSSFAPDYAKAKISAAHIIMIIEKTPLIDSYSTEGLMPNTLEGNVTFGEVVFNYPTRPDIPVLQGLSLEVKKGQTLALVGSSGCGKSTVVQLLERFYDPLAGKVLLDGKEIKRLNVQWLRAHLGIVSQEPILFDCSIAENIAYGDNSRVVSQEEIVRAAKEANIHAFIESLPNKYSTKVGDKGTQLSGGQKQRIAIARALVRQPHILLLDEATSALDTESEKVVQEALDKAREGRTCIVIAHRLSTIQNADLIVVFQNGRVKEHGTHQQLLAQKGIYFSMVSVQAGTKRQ

`COc1ccc(CCN(C)CCCC(C#N)(c2ccc(OC)c(OC)c2)C(C)C)cc1OC` (stereo unspecified): the fold change (FC) with KB [1] is 60.
In the case of `COc1cc2c(c3oc4ccccc4c(=O)c13)[C@@H](OC(=O)[C@@]13CCC(C)(C(=O)O1)C3(C)C)[C@@H](OC(=O)[C@@]13CCC(C)(C(=O)O1)C3(C)C)C(C)(C)O2`, the “inhibition (INH)” value in series [2] was “Active”. Moreover, the EC50 in series [3] was determined as 0.063 µM. For the same compound, the fold change (FC) with KB [1] was 776. Further, the IC50 in series [4] was above 10 µM.
For `CCc1cc(=O)c2c(C)cc3c(c2o1)[C@@H](OC(=O)[C@@]12CCC(C)(C(=O)O1)C2(C)C)[C@@H](OC(=O)[C@@]12CCC(C)(C(=O)O1)C2(C)C)C(C)(C)O3`, the “inhibition (INH)” value in series [2] is listed as “Active”. Also, the EC50 in series [3] was 0.1 µM. The fold change (FC) with KB [1] was determined as 677. Further, the IC50 in series [4] was above 10 µM.
`CCc1cc(=O)c2ccc3c(c2o1)[C@@H](OC(=O)[C@@]12CCC(C)(C(=O)O1)C2(C)C)[C@@H](OC(=O)[C@@]12CCC(C)(C(=O)O1)C2(C)C)C(C)(C)O3`: in series [3], the EC50 amounted to 0.07 µM. Further, the fold change (FC) in the series on KB [1] came to 132. This compound also returned an IC50 in series [4] above 10 µM.
Regarding `Cc1cc(=O)c2c(C)cc3c(c2o1)[C@@H](OC(=O)[C@@]12CCC(C)(C(=O)O1)C2(C)C)[C@@H](OC(=O)[C@@]12CCC(C)(C(=O)O1)C2(C)C)C(C)(C)O3`, the “inhibition (INH)” value in series [2] is recorded as “Active”. In addition, the EC50 in series [3] was found to be 0.036 µM. The figures for the fold change (FC) with KB [1] and in the series on KB [5] were 910 and 20, respectively. The same compound showed an IC50 in series [4] above 10 µM.
Take `COc1ccc2oc3c4c(cc(OC)c3c(=O)c2c1)OC(C)(C)[C@H](OC(=O)[C@@]12CCC(C)(C(=O)O1)C2(C)C)[C@@H]4OC(=O)[C@@]12CCC(C)(C(=O)O1)C2(C)C`: the EC50 in series [3] came out at 0.121 µM. Besides, in the series with KB [1], the fold change (FC) stood at 343. The compound further yielded an IC50 in series [4] above 10 µM.
Take `COc1cc2c(c3oc4ccc(C)cc4c(=O)c13)[C@@H](OC(=O)[C@@]13CCC(C)(C(=O)O1)C3(C)C)[C@@H](OC(=O)[C@@]13CCC(C)(C(=O)O1)C3(C)C)C(C)(C)O2`: in series [3], the EC50 turned out to be 0.065 µM. Further, the fold change (FC) with KB [1] came out at 388. The compound further came in with a half-inhibitory concentration (IC50) in series [4] above 10 µM.
On to `COc1cc(C)c2c(=O)c3c(OC)cc4c(c3oc2c1)[C@@H](OC(=O)[C@@]12CCC(C)(C(=O)O1)C2(C)C)[C@@H](OC(=O)[C@@]12CCC(C)(C(=O)O1)C2(C)C)C(C)(C)O4`, for which, in series [3], the EC50 came to 0.14 µM. For the same compound, the fold change (FC) with KB [1] stood at 518. The IC50 in series [4] was above 10 µM.
As to `COc1cc2c(c3oc4cc(Br)ccc4c(=O)c13)[C@@H](OC(=O)[C@@]13CCC(C)(C(=O)O1)C3(C)C)[C@@H](OC(=O)[C@@]13CCC(C)(C(=O)O1)C3(C)C)C(C)(C)O2`, the fold change (FC) with KB [1] was 264. This compound also displayed a concentration for half-maximal inhibition (IC50) in series [4] above 10 µM.
Regarding `COc1cc2c(c3oc4cccc(C)c4c(=O)c13)[C@@H](OC(=O)[C@@]13CCC(C)(C(=O)O1)C3(C)C)[C@@H](OC(=O)[C@@]13CCC(C)(C(=O)O1)C3(C)C)C(C)(C)O2`, in series [3], the EC50 was found to be 0.15 µM. Also, the fold change (FC) was determined as 1390 in the series with KB [1] and 20 in the series with KB [5]. The compound further gave an IC50 in series [4] above 10 µM.
Regarding `Cc1cc(=O)c2ccc3c(c2o1)[C@@H](OC(=O)[C@@]12CCC(C)(C(=O)O1)C2(C)C)[C@@H](OC(=O)[C@@]12CCC(C)(C(=O)O1)C2(C)C)C(C)(C)O3`, the EC50 in series [3] is 0.1 µM. For the same compound, the fold change (FC) in the series on KB [1] amounted to 88. Further, in series [4], the IC50 was above 10 µM.
With `COc1c(Br)c2c(c3oc4ccccc4c(=O)c13)[C@@H](OC(=O)[C@@]13CCC(C)(C(=O)O1)C3(C)C)[C@@H](OC(=O)[C@@]13CCC(C)(C(=O)O1)C3(C)C)C(C)(C)O2`, the fold change (FC) stood at 1650 with KB [1] and 20 in the series on KB [5]. In series [4], this compound registered an IC50 above 10 µM.
Regarding `COc1cc2c(c3oc4c(F)cccc4c(=O)c13)[C@@H](OC(=O)[C@@]13CCC(C)(C(=O)O1)C3(C)C)[C@@H](OC(=O)[C@@]13CCC(C)(C(=O)O1)C3(C)C)C(C)(C)O2`, the concentration giving a half-maximal response (EC50) in series [3] is 0.23 µM. Also, in the series with KB [1], the fold change (FC) was found to be 880. The IC50 in series [4] was above 10 µM.
Regarding `COc1cc2c(c3oc4ccc(F)cc4c(=O)c13)[C@@H](OC(=O)[C@@]13CCC(C)(C(=O)O1)C3(C)C)[C@@H](OC(=O)[C@@]13CCC(C)(C(=O)O1)C3(C)C)C(C)(C)O2`, in series [3], the concentration giving a half-maximal response (EC50) was 0.1 µM. For the same compound, the results for the fold change (FC) with KB [1] and in the series with KB [5] were 1150 and 20, respectively. The compound also had an IC50 in series [4] above 10 µM.
Turning to `COc1ccc2c(=O)c3c(OC)cc4c(c3oc2c1)[C@@H](OC(=O)[C@@]12CCC(C)(C(=O)O1)C2(C)C)[C@@H](OC(=O)[C@@]12CCC(C)(C(=O)O1)C2(C)C)C(C)(C)O4`, in series [3], the EC50 was 0.362 µM. The fold change (FC) in the series with KB [1] was determined as 98. The compound further gave a 50% inhibitory concentration (IC50) in series [4] above 10 µM.
With `CC1(C)Oc2ccc3c(=O)c4ccccc4oc3c2[C@@H](OC(=O)[C@@]23CCC(C)(C(=O)O2)C3(C)C)[C@H]1OC(=O)[C@@]12CCC(C)(C(=O)O1)C2(C)C`, the EC50 in series [3] is 0.308 µM. The figures for the fold change (FC) in the series with KB [1] and in the series on KB [5] were 1260 and 20, respectively. The IC50 in series [4] was above 10 µM.
With `CC[C@]1(O)C[C@H]2CN(CCc3c([nH]c4ccccc34)[C@@](C(=O)OC)(c3cc4c(cc3OC)N(C=O)[C@H]3[C@@](O)(C(=O)OC)[C@H](OC(C)=O)[C@]5(CC)C=CCN6CC[C@]43[C@@H]65)C2)C1` [VINCRISTINE], halving of growth in the series with KB [6] (GI50) required 0.002 µM. In addition, the RatioGI50 in the series on KB [7] amounted to 1320.
In the case of `CC1(C)Oc2cc(O)c3c(=O)c4ccccc4oc3c2[C@@H](OC(=O)[C@@]23CCC(C)(C(=O)O2)C3(C)C)[C@H]1OC(=O)[C@@]12CCC(C)(C(=O)O1)C2(C)C`, the fold change (FC) with KB [1] is below 24. For the same compound, in series [4], the concentration for half-maximal inhibition (IC50) is above 10 µM.
`COc1cc2c(c3oc4c(C)cccc4c(=O)c13)[C@@H](OC(=O)[C@@]13CCC(C)(C(=O)O1)C3(C)C)[C@@H](OC(=O)[C@@]13CCC(C)(C(=O)O1)C3(C)C)C(C)(C)O2`: the EC50 in series [3] worked out at 1.52 µM. Moreover, the fold change (FC) in the series on KB [1] worked out at 1100; in the series on KB [5], 20. In series [4], this compound had an IC50 above 10 µM.
As for `COc1cccc2c(=O)c3c(OC)cc4c(c3oc12)[C@@H](OC(=O)[C@@]12CCC(C)(C(=O)O1)C2(C)C)[C@@H](OC(=O)[C@@]12CCC(C)(C(=O)O1)C2(C)C)C(C)(C)O4`, the fold change (FC) worked out at 1020 with KB [1] and 20 with KB [5]. This compound also registered an IC50 in series [4] above 10 µM.
Consider `COc1cc2c(c3oc4cc(C)ccc4c(=O)c13)[C@@H](OC(=O)[C@@]13CCC(C)(C(=O)O1)C3(C)C)[C@@H](OC(=O)[C@@]13CCC(C)(C(=O)O1)C3(C)C)C(C)(C)O2`, for which the concentration for a half-maximal effect (EC50) in series [3] worked out at 0.095 µM. Moreover, the fold change (FC) in the series with KB [1] turned out to be 352. Besides, in series [4], the concentration for half-maximal inhibition (IC50) was above 10 µM.
